Screening results as filed in PubChem.
The list is not random: actives were taken first. Their share in the collection is about 3.7%.
procasp7 counter: counter-screen for procaspase-3 activators: activators of human procaspase-7. recombinant procaspase-7, Ac-DEVD-pNA absorbance 405 nm; D23A/D198A/D206A triple mutant, cannot self-cleave; scale: DMSO 0, 5 µM enzyme 100. activation, % at 8.5 µM. 0.093% of 330,000 active. AID 463210;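 active means percent activation above the screen-wide mean plus 3 SD, cut at about 25% in these data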
Target sequence (P55210 whole entry D23A/D198A/D206A): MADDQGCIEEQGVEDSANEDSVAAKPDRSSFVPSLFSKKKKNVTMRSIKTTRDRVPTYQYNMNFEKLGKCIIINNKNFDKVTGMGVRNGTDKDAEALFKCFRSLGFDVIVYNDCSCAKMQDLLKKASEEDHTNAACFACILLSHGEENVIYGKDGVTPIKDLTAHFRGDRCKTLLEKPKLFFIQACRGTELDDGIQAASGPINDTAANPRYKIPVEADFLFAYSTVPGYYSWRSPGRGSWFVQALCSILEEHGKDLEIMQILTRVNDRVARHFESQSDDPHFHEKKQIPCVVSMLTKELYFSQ
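buffer or medium = Zinc-free HEPES/NaCl buffer, pH 7.4 | material = Procaspase-7 triple mutant (PC-7 D3A) | input = 2 µM procaspase-7 mutant as dispensed | signal = Epi-absorbance of released pNA at 405 nm, two timepoints | timing = 1 h preincubation, 2 h reaction | replicates = singlicate compound testing | evaluation = % activation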
procasp3 activ: activators of human procaspase-3; 0.11% of 330,000 active; activation, % at 8.5 µM; recombinant procaspase-3 D3A, Ac-DEVD-pNA absorbance 405 nm; AID 463141; P42574;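 active means activation above the mean of all tested compounds plus 3 SD, cut at about 21% in these data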
Target sequence (P42574 whole entry D9A/D28A/D175A): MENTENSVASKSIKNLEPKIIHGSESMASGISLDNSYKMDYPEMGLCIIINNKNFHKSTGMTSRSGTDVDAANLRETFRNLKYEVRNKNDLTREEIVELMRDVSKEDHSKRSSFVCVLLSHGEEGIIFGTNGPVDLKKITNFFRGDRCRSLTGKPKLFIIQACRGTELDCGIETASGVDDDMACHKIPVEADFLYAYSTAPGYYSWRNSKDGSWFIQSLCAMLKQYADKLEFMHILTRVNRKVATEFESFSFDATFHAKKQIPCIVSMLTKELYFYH
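Assay system – Procaspase-3 D3A mutant · Benchmarks – DMSO low control, extra-enzyme high control · Technique – 405 nm absorbance of p-nitroaniline, reads at 0 and 120 min · Doses – 8.5 µM nominal · Measure – % activation between DMSO and enzyme-spiked controls · Also added – Ac-DEVD-pNA chromogenic peptide substrate · Schedule – 1 h compound preincubation, 2 h substrate hydrolysis at 25 °C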
NR3A LBD binder: modulators (binders) of human NR3A ligand-binding domain. NR3A LBD differential scanning fluorimetry, Tm shift; 0% = protein alone, 100% = glycine-bound protein. Tm shift relative to glycine control, % at 25 µM. 2.5% of 340,000 active;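 active means melting temperature shift of at least 10% of the positive control shift, at one fixed dose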
MPTP block: permeability transition pore inhibition. isolated mouse mitochondria, Ca2+ swelling absorbance, 30 min. inhibition, % at 10 µM. 1.4% of 360,000 active. AID 602449;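 active means inhibition of 50% or more, scaled per plate between neutral and stimulator controls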
aDG glyco act: alpha-DG glycosylation activation | Pro5-aDG cells, alpha-DG glycosylation AlphaScreen (IIH6); 0% Pro5, 100% B10-LARGE cell signal | activation, % at 10 µM | 0.22% of 360,000 active;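 active means activation of at least 8% versus controls, or a plate z-score of at least 8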;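 further: Pro5 are CHO cells carrying HIG-tagged alpha-DG that lacks glycosylation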
Numbers stand for hits; . = inactive; / = no result shown.

SMILES	procasp7 counter	procasp3 activ	NR3A LBD binder	MPTP block	aDG glyco act
O=C(Oc1ccc(C(=S)N2CCCCC2)cc1)c1ccccc1F	.	.	39	.	.
COc1cccc(-c2nn(C)c3sc(C(=O)NCCCN(C)Cc4ccccc4)cc23)c1	.	.	.	.	.
O=C(Nc1cccc(C(=O)Nc2ccc(Br)cc2)c1)c1ccccc1	.	.	27	.	.
COc1ccc(OC)c(S(=O)(=O)Nc2ccc3c(c2)OCCO3)c1	/	/	/	.	.
Cc1cccc(S(=O)(=O)c2c(N)n(/N=C/c3cccnc3)c3nc4ccccc4nc23)c1	.	.	44.7	.	.
O=C(C[C@H]1C[C@H](C(=O)N2CCOCC2)[C@@]2(CCC3CCCC3)c3[nH]c4ccc(Cl)cc4c3CCN2C1=O)NCC12CC3CC(CC(C3)C1)C2	.	.	.	.	.
COc1ccc(CCC(=O)Nc2ccc(-c3noc(-c4ccc(OC)c(OC)c4)n3)cc2)cc1	.	.	.	.	.
CCc1cc(/C(Cc2ccc3ccccc3n2)=N\O)c(O)cc1O	.	.	29	.	.
Cc1ccc(C(=O)N2CCOCC2)cc1S(=O)(=O)N1CCCC1	.	.	11	.	.
Cc1ccc(SC[C@H](Cc2ccccc2)N2CCN(CCc3ccccc3)CCC2=O)cc1	.	.	19	.	.
CC1=NOC(=O)/C1=C/c1ccc(O)c(Cl)c1	.	.	20	.	.
Cc1ccc(C)c(NC(=O)CSc2nnc(-c3ccccc3)o2)c1	.	.	.	.	.
Cc1cc2ncn(C3CC(=O)N(Cc4ccccc4)C3=O)c2cc1C (configuration not stated)	.	.	.	.	.
Cn1c2nc(=O)n(-c3ccccc3)c(=O)c-2nc2c1CCCC2	/	/	/	.	.
C#CCOCCOCCOCCNc1nc(N2CCN(C(=O)CCCCCCCCCCNC(=O)[C@H]([C@@H](C)CC)n3cc(CCCCCN)nn3)CC2)nc(N2CCN(C(=O)CCCCCCCCCCNC(=O)[C@H](CCCCN)n3cc(CCCC(=O)O)nn3)CC2)n1	.	.	22	.	.
CC1=C(C(=O)N(C)C)CC(CC(=O)NCCc2ccccn2)C(=O)N1CCCN1CCCC1=O (configuration not stated)	/	/	/	.	.
Cc1nc(SCC(=O)NC2CC2)c2c(C)c(C)sc2n1	.	29.8	.	.	.
O=C(O)c1ccccc1-c1ccc(/C=c2\sc3nc4cc(Br)cnc4n3c2=O)o1	.	.	16	.	.
FC(F)(F)c1ccccc1/C=N/N1CCN(Cc2ccccc2)CC1	.	.	18	.	.
O=C(NNC(=O)c1ccc(NC(=O)C2CC2)cc1)c1ccc(F)cc1	/	/	.	.	.
C/C(=N\N=C(/N)SC1CC(=O)N(c2ccc(Cl)c(Cl)c2)C1=O)c1cccs1 (configuration not stated)	.	.	33.9	.	.
COc1ccc(C(=O)CC(Nc2ccc([N+](=O)[O-])cc2)c2ccc(Cl)cc2)cc1 (configuration not stated)	.	.	11.0	.	.
CCOC(=O)CSc1nnc(Cc2ccccc2)n1-c1cccc(Cl)c1	.	.	733	.	.
Cc1cc2c(cc1C)-c1nnnn1C(N1CCCCC1)C(=O)N2 (configuration not stated)	/	/	/	.	.
COC(=O)C1=CN(c2ccc(N3CCOCC3)cc2)C(N)=C(C#N)C1c1ccc(-c2ccccc2)cc1 (configuration not stated)	/	/	/	.	.
SMILES	procasp7 counter	procasp3 activ	NR3A LBD binder	MPTP block	aDG glyco act
COCCNc1nc(NCc2cccc(OC)c2OC)c2sccc2n1	/	/	/	.	.
Cc1cccc(N2CCN(C(=O)n3ccnc3)CC2)c1C	.	.	.	.	.
S=C(NNC(=S)Nc1ccccc1)Nc1ccccc1	.	.	34.5	.	.
CCNS(=O)(=O)c1ccc(C)c(-n2cnnn2)c1C	.	.	.	.	.
O=C(CSc1nc2ccccc2[nH]1)c1c[nH]c2ccccc12	.	.	14.4	.	.
O=C(NCc1ccc(Cl)cc1)c1ccc(-c2ccccc2C(F)(F)F)o1	.	.	438	.	.
O=c1c(O)c(-c2ccc(O)c(O)c2)oc2cc(O)cc(O)c12	.	.	22	.	.
O=C(COC(=O)CN1C(=O)NC2(CCCC2)C1=O)NCc1ccc(Cl)cc1Cl	.	.	.	.	.
CCCOc1ccc(C(=O)Nc2ccc(C)cc2[N+](=O)[O-])cc1	.	.	/	.	.
CC1CCCN(c2ccc(/C=C(\C#N)c3nn(-c4ccccc4)c(N)c3C#N)cc2[N+](=O)[O-])C1 (configuration not stated)	.	.	12	.	.
Cc1cc(C)n(-c2nnc(C)n2/N=C/c2cc(Br)ccc2OCc2ccccc2)n1	.	.	.	.	.
CC(=O)Nc1ccc(N=Cc2c(O)c(C(=O)Nc3ccccc3)cc3ccccc23)cc1	.	.	.	/	/
O=[N+]([O-])c1ccc(/C=C/C2=NN(c3ccccc3)C(c3ccco3)C2)o1 (configuration not stated)	/	/	198.8	.	.
CNC(=O)c1ccc(NC(=O)Nc2ccccc2)cc1	.	.	25.5	.	.
CC12CCC(C(=O)NNc3ccc([N+](=O)[O-])cc3)(CC1=O)C2(C)C (configuration not stated)	.	.	.	.	.
Cc1cccc(C)c1NC(=O)CN(C)CC(=O)c1c(N)n(Cc2ccccc2)c(=O)n(C)c1=O	.	.	.	.	.
COc1ccc(NS(=O)(=O)c2ccc(C)c(C(=O)N3CC(C)OC(C)C3)c2)cc1 (configuration not stated)	.	.	11	.	.
Cc1nc2sc(C(c3cccc(F)c3)N3CCC(O)CC3)c(O)n2n1 (configuration not stated)	.	.	10	.	.
Cc1onc(-c2c(F)cccc2Cl)c1C(=O)OCC(=O)Nc1cccc(S(=O)(=O)N(C)C)c1	/	/	.	.	.
CCOc1ccc(CN2CCNC(=O)C2CC(=O)NCCN2CCOC2=O)cc1 (configuration not stated)	.	.	16	.	.
N/C(=N\c1nc2ccccc2o1)NC(=O)c1ccccc1	.	.	.	.	.
Cc1cccc(C(=O)Nc2ccc(C(=O)N/N=C/c3cccnc3)cc2)c1	.	.	.	.	.
COCC(=O)N1C[C@@H](C)[C@@H](OC)CN(C)C(=O)c2ccc(NC(=O)c3cnccn3)cc2OC[C@H]1C	/	/	/	.	.
S=C(NN=C(C1CC1)C1CC1)Nc1ccccc1	.	.	11.2	.	.
COc1cc(C)ccc1OCCCOc1ccccc1Cl	.	.	.	.	.
SMILES	procasp7 counter	procasp3 activ	NR3A LBD binder	MPTP block	aDG glyco act
COc1ccc(C(CNc2ccc(S(=O)(=O)N3CCCC3)cc2[N+](=O)[O-])N2CCCC2)cc1 (configuration not stated)	.	.	.	.	.
O=C(NC(=S)Nc1nc(-c2ccccc2)cs1)c1cccs1	.	.	27.6	.	.
C=CCNC(=O)c1ccc(-c2nc(-c3ccc(Cl)c(Cl)c3)cs2)cc1	.	.	31	.	.
COc1cc2c(cc1OC)C(C)N(C(=O)Cc1ccc(C(F)(F)F)cc1)CC2 (configuration not stated)	.	.	.	.	.
Cc1ccc(C(=O)OCC(=O)Nc2cccc(S(=O)(=O)N3CCCCC3)c2)s1	/	/	/	.	.
O=C(COC(=O)CCSc1ccc(Cl)cc1)NCCc1ccccc1	.	.	16	.	.
O=[N+]([O-])c1ccccc1N/N=C/c1c[nH]c2ccccc12	.	.	16	.	.
CCN1C[C@@H]2[C@@H]3C(=O)N(Cc4ccccc4)C(=O)[C@@H]3[C@](C)(C1=O)N2C(=O)c1ccc(Br)cc1	/	/	.	.	.
O=C(CN1C(=O)S/C(=C\C=C\c2ccccc2)C1=O)Nc1cccc(O)c1	.	.	27	.	.
